{"source": "paper PMC2115016", "about": "(The Journal of Cell Biology, 1988)", "key": {"[1]": {"system": "chick embryo dorsal root ganglia (DRG)", "assay_type": "cell-based", "conditions": "for Inhibition of neurite outgrowth on fibronectin by CS peptide: Table IV, 1 mg/ml peptide, BSA background subtracted"}, "[2]": {"system": "B16-F10 murine melanoma cells", "conditions": "melanoma cell system; cited from earlier work"}, "[3]": {"system": "chick embryo dorsal root ganglia (DRG)", "assay": "Neurite outgrowth of explanted ganglia on substrate-adsorbed ligands", "assay_type": "cell-based", "procedure,_shortened": "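Ligands in Dulbecco's PBS were adsorbed to wells (60 min, RT), then blocked with 10 mg/ml heat-denatured BSA (30 min, RT). For co-coating, the fragment went on first, then the CS-IgG conjugate, 60 min each. Lumbosacral DRG from 10-12-d chick embryos were cultured overnight at 37°C in Ham's F12 with 2 mM glutamine, antibiotics and 20 ng/ml 7S-NGF. After glutaraldehyde fixation, radius was read at four 90° positions with a calibrated eyepiece, 6-10 ganglia per point.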"}, "[4]": {"system": "chick embryo fibroblasts", "assay": "Adhesion and spreading of chick embryo fibroblasts on coated substrates", "assay_type": "cell-based", "conditions": "control experiment"}}}
{"substance": "DELPQLVTLPHPNLHGPEILDVPST [CS1]", "values": [{"measurement": "Inhibition of neurite outgrowth on fibronectin by CS peptide", "setting": "[1]; 20 μg/ml fibronectin", "result": 32, "unit": "%"}, {"measurement": "Inhibition of fibronectin-mediated neurite extension", "setting": "[1]; five independent experiments", "result": "25-30%"}, {"measurement": "Activity relative to fibronectin on a molar basis, fold less active", "setting": "[2]", "result": 2.5, "unit": "fold"}]}
{"substance": "FRRTTPPTTATPIRHRPRPYPPNVGEE [CS4]", "values": [{"measurement": "Further inhibition when coincubated with mAb 333 (300 μg/ml)", "setting": "[1]; Fig. 6, 20 μg/ml fibronectin, CS4 1 mg/ml, compared with mAb 333 alone", "result": "no further inhibitory activity"}]}
{"substance": "Fibronectin", "values": [{"measurement": "Relative activity", "setting": "[3]; Table I, relative to activity of fibronectin after subtraction of the background due to IgG", "result": 100, "unit": "%"}, {"measurement": "Adhesion / spreading of chick embryo fibroblasts on substrate", "setting": "[4]", "result": "adhere equally well"}]}
{"substance": "LPGTSGQQPSVGQQMIFEEHGFRR [CS3]", "values": [{"measurement": "Inhibition of neurite outgrowth on fibronectin by CS peptide", "setting": "[1]; 20 μg/ml fibronectin", "result": 11, "unit": "%"}]}
{"substance": "Nerve growth factor [reference compound]", "values": [{"measurement": "Effect on fibronectin-mediated neurite extension", "setting": "[3]; control experiment, medium supplement 20 ng/ml", "result": "no detectable effect"}]}
